# Laboratory results taken from PubChem BioAssay.
# Active and inactive are the calls of the source.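 How the source made its calls, unless noted: active means viability loss from added drug above about 55%, and viability with drug at most 40%, in both replicates (limit read from the data, passing the limit was not always enough); inconclusive means both conditions met in only one replicate; inactive means neither replicate meets both conditions.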
# Assays:
# [1] = Her2 expression decrease, cell viability multiplex – SKBR3 breast tumor cells, AlphaScreen, ATP viability, primary screen (AID 461;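 active means Her2 level under about 52% in both replicate screens, with viability over 70% of control, limit read from the data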;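 on Her2 level: lower value means less Her2 protein in the cells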;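 on viability: percent of carrier control wells set as 100% viability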); conditions: SKBR3 Her2 protein level, 18-24 h, measured here: SKBR3 viability, ATP luminescence, at 10 µM
# [2] = target: Receptor tyrosine-protein kinase erbB-2 (Homo sapiens) (UniProt P04626); test: as above; conditions: 18-24 h, at 10 µM, stronger effect = lower value
# Sequence of Receptor tyrosine-protein kinase erbB-2 (Homo sapiens) (P04626 whole entry, looked up): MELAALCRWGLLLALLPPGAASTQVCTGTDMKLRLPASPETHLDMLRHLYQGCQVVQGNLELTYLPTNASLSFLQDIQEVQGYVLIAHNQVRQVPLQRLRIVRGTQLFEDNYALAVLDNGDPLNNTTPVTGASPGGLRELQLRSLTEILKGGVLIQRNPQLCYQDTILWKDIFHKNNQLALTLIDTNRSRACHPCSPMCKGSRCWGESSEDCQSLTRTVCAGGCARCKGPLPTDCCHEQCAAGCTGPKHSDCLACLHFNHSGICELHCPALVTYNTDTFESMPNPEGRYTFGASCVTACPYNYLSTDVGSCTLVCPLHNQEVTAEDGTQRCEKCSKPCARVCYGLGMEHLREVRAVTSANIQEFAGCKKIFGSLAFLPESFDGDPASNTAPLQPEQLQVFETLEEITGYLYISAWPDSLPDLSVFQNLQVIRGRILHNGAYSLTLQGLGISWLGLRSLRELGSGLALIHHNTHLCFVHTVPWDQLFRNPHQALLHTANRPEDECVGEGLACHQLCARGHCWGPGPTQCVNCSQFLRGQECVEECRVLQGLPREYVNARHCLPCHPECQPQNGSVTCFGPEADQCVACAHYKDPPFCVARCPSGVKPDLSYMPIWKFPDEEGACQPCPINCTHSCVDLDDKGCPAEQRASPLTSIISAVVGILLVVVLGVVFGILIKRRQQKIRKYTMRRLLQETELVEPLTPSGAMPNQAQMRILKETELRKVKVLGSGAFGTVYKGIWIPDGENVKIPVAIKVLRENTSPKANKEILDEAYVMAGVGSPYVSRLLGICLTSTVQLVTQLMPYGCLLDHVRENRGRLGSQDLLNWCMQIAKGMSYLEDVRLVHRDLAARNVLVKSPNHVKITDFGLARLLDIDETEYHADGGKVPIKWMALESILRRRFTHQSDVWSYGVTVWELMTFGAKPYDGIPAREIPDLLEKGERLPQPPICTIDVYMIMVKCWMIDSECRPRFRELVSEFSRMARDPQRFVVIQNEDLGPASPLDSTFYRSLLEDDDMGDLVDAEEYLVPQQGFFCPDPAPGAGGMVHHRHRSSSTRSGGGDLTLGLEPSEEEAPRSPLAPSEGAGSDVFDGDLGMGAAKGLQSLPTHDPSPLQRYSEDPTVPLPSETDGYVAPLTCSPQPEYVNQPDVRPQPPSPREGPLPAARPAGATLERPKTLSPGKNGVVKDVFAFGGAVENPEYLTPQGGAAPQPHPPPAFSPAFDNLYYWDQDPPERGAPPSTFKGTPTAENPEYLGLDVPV
# [3] = reduced viability of SK-BR-3 breast cancer cells – cell-based, 24 h, human, pilot screen (AID 572;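 active means viability at or below 10% of carrier control in both of two separate runs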;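 further: compound exposure lasted between 18 and 24 h rather than exactly 24 h; 100% = carrier-treated control wells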); conditions: SK-BR-3 viability, CellTiter-Glo luminescence, at 10 µM, stronger effect = lower value
# [4] = HUVEC growth inhibition – cell-based, human, primary screen (AID 575;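 active means viability at or below 30% in both replicate assays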;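 further: 100% = median of untreated cell wells with 0.1% DMSO on each plate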); conditions: HUVEC proliferation, CellTiter-Glo luminescence, 72 h; at 10 µM; stronger effect = lower value
# Summary of the method: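 Test system: HUVEC primary cells. Quantity: 1250 endothelial cells in each well. Dosing: single-point 10 µM, DMSO 0.1% final. Incubation: 72 h treatment at 37 °C. Measured by: CTG luminescence. Control set: DMSO cell controls and MePR drug controls. Plate: collagen-coated 384-well format.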
# [5] = H69AR cell proliferation blockers – human, duplicate replicates, primary screen (AID 580;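 active means viability at or under a set limit in both replicates, limit being median viability minus 3 SD, cut at about 48% in these data, passing the limit was not always enough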;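 further: 100% = mean luminescence of untreated wells and 0% = no signal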); conditions: H69AR lung tumor cells viability, ATP luminescence, 72 h; at 10 µM; stronger effect = lower value
# [6] = MRP1 drug-resistance reversers in H69AR cells – cell-based, doxorubicin co-treatment, pilot screen (AID 601); conditions: CellTiter-Glo, 72 h, at 10 µM; for differential viability (reversal): stronger effect = higher value
# [7] = yeast transport mutant growth inhibition pilot in 384-well plates, post-Golgi transport modulator project (AID 636; in the data active means inhibition above about 31%); conditions: absorbance 615 nm, about 18 h, stronger effect = higher value
# [8] = growth suppression of yeast trafficking mutant, preliminary HTS, modulators of trafficking downstream of Golgi apparatus project, 1536-format plate, OD 615 nm (AID 637; in the data active means inhibition above about 30%); conditions: yeast transport mutant growth, absorbance 615 nm, 18 h; stronger effect = higher value
# [9] = H69AR cells + 2 uM doxorubicin, measured here: viability with 2 uM doxorubicin, stronger effect = lower value
# [10] = H69AR cells, compound alone cytotoxicity
SMILES,viability [1],Her2 level [2],viability [3],viability [4],viability [5],differential viability (reversal) ([6]; H69AR cells + 2 uM doxorubicin),"viability [6, 9]","viability [6, 10]",inhibition [7],inhibition [8]
O=C(Cn1nnc(-c2ccc(S(=O)(=O)N3CCCC3)cc2)n1)NCC1CCCO1 (stereo not given),86%,99% (inactive),86% (inactive),89% (inactive),101% (inactive),2.39% (inactive),98.7%,101%,-3.78% (inactive),2.95% (inactive)
COc1ccc2nc(C)cc(N3CCOCC3)c2c1,128%,101% (inactive),128% (inactive),101% (inactive),93.1% (inactive),-3.77% (inactive),96.9%,93.1%,-3.68% (inactive),9.67% (inactive)
c1ccc2c(c1)CC(N1CCCCC1)c1ccccc1N2 (stereo not given),79.5%,91% (inactive),79.5% (inactive),90.1% (inactive),91.5% (inactive),4.69% (inactive),86.8%,91.5%,-1.82% (inactive),-3.93% (inactive)
COCCn1c(C23CC4CC(CC(C4)C2)C3)n[nH]c1=S,90%,94.5% (inactive),90% (inactive),79.5% (inactive),77.2% (inactive),1.57% (inactive),75.6%,77.2%,-2.34% (inactive),1.33% (inactive)
Cc1cc(-n2c(C)cc(C(=O)CSc3nc4ccccc4c(=O)n3Cc3ccco3)c2C)no1,105%,83.5% (inactive),105% (inactive),92.2% (inactive),93.8% (inactive),4.09% (inactive),89.7%,93.8%,-6.8% (inactive),-1.43% (inactive)
Cc1cc2ncn(C(=O)c3c(-c4ccccc4)noc3C)c2cc1C,102%,110% (inactive),102% (inactive),76.8% (inactive),81.8% (inactive),4.1% (inactive),77.7%,81.8%,0.13% (inactive),-6.23% (inactive)
CCCCCCNC(=O)Cc1c(O)c2ccccc2[nH]c1=O,105%,90.5% (inactive),105% (inactive),114% (inactive),94.9% (inactive),14.7% (inactive),80.2%,94.9%,-5.27% (inactive),7.67% (inactive)
NC(=O)CCS(=O)(=O)CCN1CCCCC1,93.5%,86% (inactive),93.5% (inactive),102% (inactive),93.2% (inactive),-0.51% (inactive),93.7%,93.2%,-0.13% (inactive),-2.95% (inactive)
CC1(C)CC(=O)c2cc(OCC(=O)NCCCN3CCN(c4ccccc4F)CC3)ccc2O1,81%,85.5% (inactive),81% (inactive),59.3% (inactive),80% (inactive),-5.98% (inactive),86%,80%,-4.61% (inactive),-3.45% (inactive)
Cc1ccc(Cn2c(SCC(C)C)nc3c2c(=O)n(C)c(=O)n3C)cc1,84.5%,75.5% (inactive),84.5% (inactive),62.2% (inactive),77.5% (inactive),-12.6% (inactive),90.1%,77.5%,-1.84% (inactive),9.34% (inactive)
CCOC(=O)c1c(NC(=O)CSc2nnc(-c3ccc(OC)cc3)o2)sc2c1CCC2,88%,100% (inactive),88% (inactive),76.1% (inactive),82.1% (inactive),-8.29% (inactive),90.4%,82.1%,-0.26% (inactive),-1.77% (inactive)
Nc1scc(-c2ccncc2)c1Cl,90.5%,77.5% (inactive),90.5% (inactive),83.5% (inactive),96.2% (inactive),8.54% (inactive),87.7%,96.2%,-5.07% (inactive),-3.49% (inactive)
CCS(=O)(=O)N1CCCC(c2nc(-c3cccc(OC)c3)no2)C1 (stereo not given),100%,110% (inactive),100% (inactive),96.7% (inactive),92.7% (inactive),0.525% (inactive),92.2%,92.7%,-3.84% (inactive),-2.7% (inactive)
Cc1cc(Nc2ccc(N3CCC(C)CC3)cc2)n2ncnc2n1,100%,110% (inactive),100% (inactive),101% (inactive),77.6% (inactive),-1.35% (inactive),79%,77.6%,5.62% (inactive),3.02% (inactive)
O=C(c1ccccc1F)N1CCN(Cc2cccc(Cl)c2)CC1,101%,104% (inactive),101% (inactive),107% (inactive),100% (inactive),16.8% (inactive),83.6%,100%,-5.32% (inactive),-2.86% (inactive)
COCCSc1nnc(NC(=O)Cc2ccccc2OC)s1,106%,76% (inactive),106% (inactive),91% (inactive),98.9% (inactive),7.86% (inactive),91%,98.9%,-5.39% (inactive),-1.67% (inactive)

SMILES,viability [1],Her2 level [2],viability [3],viability [4],viability [5],differential viability (reversal) ([6]; H69AR cells + 2 uM doxorubicin),"viability [6, 9]","viability [6, 10]",inhibition [7],inhibition [8]
Cn1c(=O)c2c(nc(SCC(=O)NCc3ccco3)n2C)n(C)c1=O,116%,98.5% (inactive),116% (inactive),87.1% (inactive),93.5% (inactive),-0.15% (inactive),93.6%,93.5%,-0.78% (inactive),-4.76% (inactive)
O=C(NCc1cccnc1)c1ccccn1,102%,108% (inactive),102% (inactive),103% (inactive),110% (inactive),16.2% (inactive),93.9%,110%,-4.8% (inactive),-3.65% (inactive)
O=c1oc2ccccc2c2nccnc12,93.5%,115% (inactive),93.5% (inactive),103% (inactive),96.5% (inactive),5.08% (inactive),91.4%,96.5%,-0.13% (inactive),-9.5% (inactive)
Cc1ccc2cc(C#N)c(NCCCNC(=O)C3CCCO3)nc2c1 (stereo not given),106%,73% (inactive),106% (inactive),104% (inactive),99% (inactive),12.6% (inactive),86.4%,99%,-6.71% (inactive),6.19% (inactive)
FC(F)(F)c1nnc2sc(-c3cccs3)nn12,102%,86.5% (inactive),102% (inactive),93.9% (inactive),113% (inactive),19.7% (inactive),93%,113%,-7.43% (inactive),4.6% (inactive)
O=C1CC(c2ccco2)=Nc2ccccc2N1,95%,118% (inactive),95% (inactive),94.9% (inactive),109% (inactive),16.7% (inactive),92.5%,109%,-0.13% (inactive),-3.06% (inactive)
Cc1cccc(N2CCN(C(=O)c3cc4c(=O)[nH]c5ccccc5c4n3C)CC2)c1C,72.5%,57.5% (inactive),72.5% (inactive),65.5% (inactive),95.9% (inactive),13% (inactive),82.9%,95.9%,-3.33% (inactive),11% (inactive)
CCn1cc(C2=NOC(C(=O)Nc3cc(C)nn3-c3ccccc3)C2)c(C)n1 (stereo not given),89.5%,88.5% (inactive),89.5% (inactive),101% (inactive),101% (inactive),8.29% (inactive),93%,101%,-1.18% (inactive),-8.25% (inactive)
O=C(O)c1cccc(NS(=O)(=O)c2ccc3nnn(O)c3c2)c1,123%,87% (inactive),123% (inactive),94.9% (inactive),102% (inactive),3.63% (inactive),98%,102%,-4.27% (inactive),5.71% (inactive)
COc1cccc(Oc2ccc(N)cn2)c1,87%,106% (inactive),87% (inactive),109% (inactive),88.1% (inactive),3.66% (inactive),84.4%,88.1%,-2.37% (inactive),-4.43% (inactive)
CC(C)NC(=O)CSCc1ccccc1Cl,96%,95% (inactive),96% (inactive),86.8% (inactive),94.8% (inactive),18% (inactive),76.8%,94.8%,-3.33% (inactive),0.97% (inactive)
COCCN(C(=O)Cn1nnc2ccccc21)C(C(=O)NC1CCCC1)c1cc(OC)ccc1OC (stereo not given),86%,106% (inactive),86% (inactive),101% (inactive),93.9% (inactive),-0.19% (inactive),94.1%,93.9%,-0.8% (inactive),-4.92% (inactive)
CSc1ccccc1N=CC1=C(O)CC(C)(C)CC1=O,118%,96% (inactive),118% (inactive),67.1% (inactive),89.2% (inactive),-0.87% (inactive),90.1%,89.2%,-4.94% (inactive),-3.28% (inactive)
COc1ccc(S(=O)(=O)N(C)c2ccc(C(=O)N3CCOCC3)cc2)cc1,79.5%,89.5% (inactive),79.5% (inactive),94.4% (inactive),95.2% (inactive),3.61% (inactive),91.5%,95.2%,-0.92% (inactive),1.8% (inactive)
O=C(O)c1ccc(COc2c(F)c(F)cc(F)c2F)cc1,114%,93.5% (inactive),114% (inactive),101% (inactive),103% (inactive),0.99% (inactive),102%,103%,-5.73% (inactive),-0.79% (inactive)
COc1cc(C(=O)Nc2ccc(-n3cnnn3)c(C)c2)cc(OC)c1OC,105%,95.5% (inactive),105% (inactive),99.8% (inactive),74% (inactive),-24.8% (inactive),98.8%,74%,-2.08% (inactive),-7.3% (inactive)
